Test results from ChEMBL document CHEMBL1147345, “Appenolides A-C: three new antifungal furanones from the coprophilous fungus Podospora appendiculata” (1993).
Activity calls are given as the source filed them. The calls are words filed in the database; no cut-off is given here.

Key:
Assay type in all cases: functional
[1] = system: Sordaria fimicola; experiment: Antifungal activity against Sordaria fimicola NRRL 6459 assessed as reduction in radial growth rate at 150 ug/disk by centerpoint inoculation disk assay; parameters: scale not given: the % may be the effect or the level left
[2] = system: Bacillus subtilis; experiment: Antibacterial activity against Bacillus subtilis ATCC 6051 at 150 ug/disk by standard disk assay; settings: for zone of inhibition at 150 µg/disc: read-out: IZ
Summary of the method: (§1)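 Standard disc assay with 150 µg of compound loaded per disc. Activity is read as the zone of inhibition around the disc, in mm.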

[3] = system: Ascobolus stercorarius; experiment: Antifungal activity against Ascobolus furfuraceus NRRL 6460 assessed as reduction in radial growth rate at 50 ug/disk by centerpoint inoculation disk assay; parameters: scale not given: the % may be the effect or the level left
[4] = system: Candida albicans; experiment: Antifungal activity against Candida albicans ATCC 14053 at 150 ug/disk by standard disk assay; settings: read-out: IZ; summary of the method: as §1

CC(=O)CCCCC/C=C/C1=C(C)C(=O)OC1 [APPENOLIDE A]
Activity [1]: 54%
Activity [2]: inactive
Activity [3]: 26%
zone of inhibition at 150 µg/disc [4]: 12 mm

CCC(O)CCCC/C=C/C1=C(C)C(=O)OC1 (configuration not stated) [APPENOLIDE C]
Activity [1]: Active
zone of inhibition at 150 µg/disc [2]: 8 mm
Activity [3]: Active
zone of inhibition at 150 µg/disc [4]: 12 mm

CC1=C(/C=C/CCCCCC(C)O)COC1=O (configuration not stated) [APPENOLIDE B]
Activity [1]: Active
zone of inhibition at 150 µg/disc [2]: 8 mm
Activity [3]: Active
zone of inhibition at 150 µg/disc [4]: 12 mm
